Measurements: ChEMBL document CHEMBL4028907, “Semisynthesis and Biological Evaluation of Xanthone Amphiphilics as Selective, Highly Potent Antifungal Agents to Combat Fungal Resistance” (J Med Chem, 2017)
Values after ≈ are worked out from the molar mass of the structure shown. Active and inactive are the calls of the source. The rule behind the calls is not given here.

How the values were obtained:
Fusarium oxysporum [1] = assay: Antifungal activity against Fusarium oxysporum MYA3461 after 48 hrs by two fold serial dilution method; assay type: functional; details: MYA3461, 48 h
Outline: (§1)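 Moulds grown on potato dextrose agar, 30 °C, 4 days; inoculum adjusted to about 5×10^3 CFU/mL. Two-fold serial dilutions in RPMI-1640 broth, 100 to 0.78 μg/mL final, mixed with equal volume of cell suspension; incubated 30 °C, 48 h. MIC = lowest concentration inhibiting growth, judged visually and by OD530.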

Candida albicans [2] = assay: Fungicidal activity against drug resistant Candida albicans DF2672R at 1 time MIC after 1 hr by time kill assay relative to control; assay type: functional
Outline: (§2)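 Cells at 10^5–10^6 CFU/mL exposed to 1×, 2×, 4× or 8× MIC at 35 °C. Samples taken at 0.5, 1, 2, 4, 8 and 24 h, serially diluted in PBS and plated on SDA. CFU counted after 24 h at 35 °C; biological replicates.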

Candida albicans [3] = assay: Antifungal activity against drug resistant Candida albicans DF2672R after 24 hrs by two fold serial dilution method; assay type: functional
Outline: (§3)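 Candida grown on Sabouraud dextrose agar at 35 °C for 24 h, adjusted to ~5×10^3 CFU/mL. Two-fold dilutions from 100 to 0.78 μg/mL in Sabouraud dextrose broth, incubated at 35 °C for 24 h. MIC is the lowest concentration inhibiting growth by eye and by OD600. CLSI-based with minor modifications.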

Lipid bilayer [4] = assay: Induction of membrane permiablization in calcein loaded DOPC/DOPE/PI large unilamellar vesicles assessed as calcein leakage at 1:8 compound to lipid ratio after 1 to 2 hrs by […] fluorescence assay relative to control
Outline: (§4)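 LUVs (DOPC/DOPE/PI 2:1:1 with 15 wt % ergosterol, about 100 nm) made by film hydration and extrusion, loaded with 80 mM calcein in HEPES buffer pH 7.4. Free dye removed by G-50 column. Compound added in 0.5% DMF at 50 μM final phospholipid. Emission read at 520 nm (excitation 490 nm); leakage normalized to 1% Triton X-100.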

Candida albicans [5] = assay: Antifungal activity against Candida albicans DF1976R after 24 hrs by two fold serial dilution method; assay type: functional; outline: as §3
Candida albicans [6] = assay: Induction of membrane permiablization in drug resistant Candida albicans DF2672R at 4 times MIC after 1 to 2 hrs by SYTOX green dye based spectrofluorometric assay; assay type: functional
Outline: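 Overnight cultures washed and resuspended in PBS at OD600 0.2, then loaded with 0.3 μM SYTOX Green in the dark. After the signal stabilised, compound in PBS/DMF was added (final DMF 0.5%; 0.5% DMF as control). Fluorescence (ex 504/em 523 nm) followed continuously for 1–2 h; biological replicates.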

Aspergillus flavus [7] = assay: Antifungal activity against Aspergillus flavus TCC 204304 after 48 hrs by two fold serial dilution method; assay type: functional; details: TCC 204304, 48 h; outline: as §1
[8] = Selectivity index, ratio of IC50 for human corneal fibroblasts to MIC for drug resistant Candida albicans DF2672R
Aspergillus flavus [9] = assay: Antifungal activity against Aspergillus flavus TCC MYA3631 after 48 hrs by two fold serial dilution method; assay type: functional; details: TCC MYA3631, 48 h; outline: as §1
[10] = Cytotoxicity against human corneal fibroblasts assessed as cell viability at 100 uM after 4 hrs by LDH assay relative to control; assay type: cell-based, Corneal fibroblast; details: read-out: Activity
Outline: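 LDH release assay on human corneal fibroblasts seeded at 10000 cells per well, exposed to a range of compound concentrations up to 100 μM. 1% Triton X-100 served as positive control and 0.5% DMSO as negative control; biological replicates.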

Candida albicans [11] = assay: Synergistic antifungal activity against drug resistant Candida albicans DF2672R after 24 hrs in presence of terbinafine by checkerboard assay; assay type: functional
Outline: (§5)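 Checkerboard combination of each compound with a second antifungal, following a previously reported procedure. FIC = MIC of A in combination/MIC of A alone + MIC of B in combination/MIC of B alone.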

Fusarium solani [12] = assay: Antifungal activity against Fusarium solani MYA3636 after 48 hrs by two fold serial dilution method; assay type: functional; details: MYA3636, 48 h; outline: as §1
Bacillus cereus = assay: Antibacterial activity against Bacillus cereus ATCC11778 by two fold serial dilution method; assay type: functional
Outline: (§6)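 Broth microdilution (CLSI, minor modifications) in Sabouraud dextrose, Mueller−Hinton or RPMI 1640 broth; two-fold serial dilutions of compound from stock to final 100 to 0.78 μg/mL. MIC taken as lowest concentration giving no visible growth.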

Candida albicans [13] = assay: Synergistic antifungal activity against drug resistant Candida albicans DF2672R after 24 hrs in presence of itraconazole by checkerboard assay; assay type: functional; outline: as §5
Staphylococcus aureus [14] = assay: Antibacterial activity against methicillin resistant Staphylococcus aureus DM9808R by two fold serial dilution method; assay type: functional
Outline: (§7)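 Broth microdilution per CLSI guidelines with minor modifications, run in Mueller−Hinton broth; MIC is the lowest concentration giving no visible growth.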

Fusarium solani [15] = assay: Antifungal activity against Fusarium solani 52628 after 48 hrs by two fold serial dilution method; assay type: functional; details: Fusarium solani, 52628, 48 h; outline: as §1
Candida albicans [16] = assay: Potency index, ratio of natamycin concentration to compound concentration for antifungal activity against drug resistant Candida albicans DF2672R infected C57BL6 mouse; assay type: functional
Candida albicans [17] = assay: Antifungal activity against Candida albicans ATCC90028 after 24 hrs by two fold serial dilution method; assay type: functional; details: ATCC90028, 24 h; outline: as §3
Lipid bilayer [18] = assay: Induction of membrane permiablization in calcein loaded DOPC/DOPE/PI large unilamellar vesicles assessed as calcein leakage at 1:4 compound to lipid ratio after 1 to 2 hrs by fluorescence assay relative to control; outline: as §4
[19] = Dissociation constant, pKa of compound; assay type: physicochemical
Candida albicans [20] = assay: Antifungal activity against drug resistant Candida albicans DF2672R measured after 27 passages by two fold serial dilution method; assay type: functional
Outline: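 Serial passage: cells from duplicate tubes at 0.5× MIC adjusted to ~5×10^3 CFU/mL and used as the inoculum for the next broth microdilution MIC, 24 h at 35 °C. Repeated for 27–30 passages, with biological replicates.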

Candida albicans [21] = assay: Synergistic antifungal activity against drug resistant Candida albicans DF2672R after 24 hrs in presence of posaconazole by checkerboard assay; assay type: functional; outline: as §5
Fusarium oxysporum [22] = assay: Antifungal activity against Fusarium oxysporum 64530 after 48 hrs by two fold serial dilution method; assay type: functional; details: Fusarium oxysporum, 64530, 48 h; outline: as §1
Fusarium solani [23] = assay: Antifungal activity against Fusarium solani 62877 after 48 hrs by two fold serial dilution method; assay type: functional; details: Fusarium solani, 62877, 48 h; outline: as §1
Candida albicans [24] = assay: Fungicidal activity against drug resistant Candida albicans DF2672R at 4 times MIC after 1 hr by time kill assay relative to control; assay type: functional; outline: as §2
Staphylococcus aureus [25] = assay: Antibacterial activity against methicillin resistant Staphylococcus aureus DM21455 by two fold serial dilution method; assay type: functional; outline: as §7
[26] = Selectivity index, ratio of HC50 for New Zealand white rabbit RBC to MIC for Candida albicans ATCC 10231
Pseudomonas aeruginosa = assay: Antibacterial activity against Pseudomonas aeruginosa DM23155 by two fold serial dilution method; assay type: functional; outline: as §6
Candida albicans [27] = assay: Synergistic antifungal activity against drug resistant Candida albicans DF2672R after 24 hrs in presence of amphotericin B by checkerboard assay; assay type: functional; outline: as §5
Candida albicans [28] = assay: Antifungal activity against Candida albicans ATCC11651 after 24 hrs by two fold serial dilution method; assay type: functional; details: ATCC11651, 24 h; outline: as §3

COc1c(OCC(O)CNC(=N)N)cc2oc3cc(OCC(O)CNC(=N)N)c(CC=C(C)C)c(O)c3c(=O)c2c1CC=C(C)C (stereo not given)
MIC (Fusarium oxysporum [1]): 1.56 mg/L (≈ 2.43 µM)
Activity (Candida albicans [2]): 91%
MIC (Candida albicans [3]): 0.78 mg/L (≈ 1.22 µM)
Activity (Lipid bilayer [4]): 43.8%
MIC (Candida albicans [5]): 0.78 mg/L (≈ 1.22 µM)
Activity (Candida albicans [6]): Active
MIC (Aspergillus flavus [7]): 6.25 mg/L (≈ 9.75 µM)
Selectivity Index [8]: 41 - 82
MIC (Aspergillus flavus [9]): 6.25 mg/L (≈ 9.75 µM)
viability at 4 h, 100 µM [10]: 44.4%
fractional inhibitory concentration index (FICI) (Candida albicans [11]): 0.44
MIC (Fusarium solani [12]): 3.13 mg/L (≈ 4.88 µM)
MIC (Bacillus cereus): 1.56 to 3.13 mg/L (≈ 2.43 to 4.88 µM)
fractional inhibitory concentration index (FICI) (Candida albicans [13]): 1.28
MIC (Staphylococcus aureus [14]): 1.56 to 3.13 mg/L (≈ 2.43 to 4.88 µM)
MIC (Fusarium solani [15]): 3.13 mg/L (≈ 4.88 µM)
Ratio (Candida albicans [16]): 25
MIC (Candida albicans [17]): 0.78 mg/L (≈ 1.22 µM)
Activity (Lipid bilayer [18]): 75.6%
pKa [19]: 12.5
Activity (Candida albicans [20]): Active
fractional inhibitory concentration index (FICI) (Candida albicans [21]): 1.06
MIC (Fusarium oxysporum [22]): 3.13 mg/L (≈ 4.88 µM)
MIC (Fusarium solani [23]): 3.13 mg/L (≈ 4.88 µM)
Activity (Candida albicans [24]): 99.9%
MIC (Staphylococcus aureus [25]): 1.56 to 3.13 mg/L (≈ 2.43 to 4.88 µM)
Selectivity Index [26]: 61
MIC (Pseudomonas aeruginosa): 25 to 50 mg/L (≈ 39 to 78 µM)
fractional inhibitory concentration index (FICI) (Candida albicans [27]): 1.28
MIC (Candida albicans [28]): 0.78 mg/L (≈ 1.22 µM)
